Assay results: ChEMBL document CHEMBL2163204, “Synthesis and nicotinic acetylcholine receptor in vitro and in vivo pharmacological properties of 2'-fluoro-3'-(substituted phenyl)deschloroepibatidine analogues of 2'-fluoro-3'-(4-nitrophenyl)deschloroepibatidine” (J Med Chem, 2012)

Columns and labels:
[1] = molecular target: Neuronal acetylcholine receptor subunit alpha-7 (Rattus norvegicus) (UniProt Q05941); test: Agonist activity at rat alpha7 nAChR expressed in Xenopus laevis oocytes at 100 uM after 2 to 6 days by two electrode voltage clamp assay relative to acetylcholine; type: functional, cell-based; conditions: Oocyte
Summary of the method: (§1)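 Two-electrode voltage clamp on Xenopus oocytes injected with rat subunit cRNA (α3β4 at 1:1 molar ratio), incubated at 19 °C in modified Barth's saline (pH 7.6). Oocytes perfused with ND96 (pH 7.5) at 20–25 °C. 100 µM compound applied for 15 s (α3β4) or 5 s (α7), 3-min washes. Response compared with the mean of three preceding ACh applications and expressed as % of maximal ACh response.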

[2] = molecular target: T1, Neuronal acetylcholine receptor; alpha3/beta4 (Rattus norvegicus) (UniProt P04757+P12392); test: Agonist activity at rat alpha3beta4 nAChR expressed in Xenopus laevis oocytes at 100 uM after 2 to 6 days by two electrode voltage clamp assay relative to acetylcholine; type: functional, cell-based; conditions: Oocyte; summary of the method: as §1
[3] = molecular target: T2, Neuronal acetylcholine receptor; alpha4/beta2 (Rattus norvegicus) (UniProt P09483+P12390); test: Agonist activity at rat alpha4beta2 nAChR expressed in Xenopus laevis oocytes at 100 uM after 2 to 6 days by two electrode voltage clamp assay relative to acetylcholine; type: functional, cell-based; conditions: Oocyte
Mus musculus [4] = test: Effect on spontaneous locomotor activity in sc dosed mouse after 5 mins by photocell based method; type: functional
Summary of the method: (§2)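 Mice put into photocell activity cages 5 min after s.c. saline or compound. Beam interruptions counted over the next 10 min.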

Mus musculus [5] = test: Effect on hypothermia in sc dosed mouse assessed as variation in rectal temperature measured after 30 mins by thermister probe based method; type: functional; conditions: 0.5 h
Summary of the method: (§3)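 Rectal temperature measured by thermistor probe inserted 24 mm, before and 30 min after s.c. saline or compound. Change computed for each mouse. Room temperature 21–24 °C.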

Mus musculus [6] = test: Antinociception activity in sc dosed mouse after 5 mins by tail-flick method
Mus musculus [7] = test: Antinociception activity in sc dosed mouse assessed as reaction time taken for jumping or licking paws after 5 mins by hot plate method
Mus musculus [8] = test: Effect on spontaneous locomotor activity in mouse at 10 mg/kg, sc after 5 mins by photocell based method; type: functional; conditions: route subcutaneous; summary of the method: as §2
Mus musculus [9] = test: Effect on hypothermia in mouse assessed as variation in rectal temperature at 10 mg/kg, sc measured after 30 mins by thermister probe based method; type: functional; conditions: route subcutaneous; summary of the method: as §3
Mus musculus [10] = test: Antinociception activity in mouse assessed as reaction time taken for jumping or licking paws at 10 mg/kg, sc after 5 mins by hot plate method; type: functional; conditions: route subcutaneous
Summary of the method: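 Mice placed on a 55 °C hot plate; latency is time to jump or paw-lick. Two baseline latencies taken at least 10 min apart. Tested 5 min after s.c. dosing. %MPE computed with a 40 s maximum. Eight mice per dose.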

[11] = molecular target: T3, Neuronal acetylcholine receptor subunit alpha-7 (Rattus norvegicus, UniProt Q05941); test: Antagonist activity at rat alpha7 nAChR expressed in Xenopus laevis oocytes assessed as inhibition of acetylcholine-induced response after 2 to 6 days by two electrode voltage clamp assay; type: functional, cell-based, Oocyte
[12] = molecular target: Neuronal acetylcholine receptor; alpha4/beta2 (Rattus norvegicus, UniProt P09483+P12390); test: Antagonist activity at rat alpha4beta2 nAChR expressed in Xenopus laevis oocytes assessed as inhibition of acetylcholine-induced response after 2 to 6 days by two electrode voltage clamp assay; type: functional, cell-based, Oocyte
[13] = molecular target: Neuronal acetylcholine receptor subunit alpha-7 (Rattus norvegicus) (UniProt Q05941); test: Antagonist activity at rat alpha7 nAChR expressed in Xenopus laevis oocytes assessed as inhibition of acetylcholine-induced response at 100 uM after 2 to 6 days by two electrode voltage clamp assay; type: functional, cell-based; conditions: Oocyte
[14] = molecular target: T1, Neuronal acetylcholine receptor; alpha3/beta4 (Rattus norvegicus); test: Antagonist activity at rat alpha3beta4 nAChR expressed in Xenopus laevis oocytes assessed as inhibition of acetylcholine-induced response at 100 uM after 2 to 6 days by two electrode voltage clamp assay; type: functional, cell-based; conditions: Oocyte
Summary of the method: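 Xenopus oocytes expressing rat nAChRs (α4β2 and α3β4 subunits injected at 1:1), recorded by two-electrode voltage clamp in ND96 (pH 7.5) at 20–25 °C. […] Current compared with the mean of three preceding ACh-alone responses and given as % remaining.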

[15] = molecular target: T2, Neuronal acetylcholine receptor; alpha4/beta2 (Rattus norvegicus); test: Antagonist activity at rat alpha4beta2 nAChR expressed in Xenopus laevis oocytes assessed as inhibition of acetylcholine-induced response at 100 uM after 2 to 6 days by two electrode voltage clamp assay; type: functional, cell-based; conditions: Oocyte
Summary of the method: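 Xenopus oocytes expressing rat nAChRs (α4β2 and α3β4 subunits injected at 1:1), recorded by two-electrode voltage clamp in ND96 (pH 7.5) at 20–25 °C. Current compared with the mean of three preceding ACh-alone responses and given as % remaining.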

[16] = molecular target: Neuronal acetylcholine receptor; alpha3/beta4 (Rattus norvegicus, UniProt P04757+P12392); test: Antagonist activity at rat alpha3beta4 nAChR expressed in Xenopus laevis oocytes assessed as inhibition of acetylcholine-induced response after 2 to 6 days by two electrode voltage clamp assay; type: functional, cell-based, Oocyte
[17] = molecular target: T3, Neuronal acetylcholine receptor subunit alpha-7; test: Displacement of [125I]iodoMLA from rat cerebral cortex alpha7 nAChR at 50 nM incubated for 2 hrs by microplate scintillation assay; type: tissue-based
Summary of the method: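 Rat cerebral cortex membranes (3 mg wet weight) in Tris assay buffer pH 7.4. Run in triplicate, 2 h on ice. Nonspecific binding with 300 µM (–)-nicotine. Filtered onto BSA-presoaked GF/B and counted by microplate scintillation.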

[18] = Displacement of [3H]epibatidine from rat cerebral cortex alpha4beta2* nAChR incubated for 4 hrs by liquid scintillation assay; type: tissue-based
Summary of the method: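 Washed rat cerebral cortex membranes (3 mg wet weight) in 50 mM Tris pH 7.4 with 120 mM NaCl, 5 mM KCl, 2 mM CaCl2, 1 mM MgCl2. 4 h at room temperature. Nonspecific binding with 300 µM (–)-nicotine. Filtration on PEI-soaked GF/B. Ki from IC50 by Cheng–Prusoff.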

Mus musculus [19] = test: Antagonist activity in sc dosed mouse assessed as inhibition of nicotine-induced antinociception after 5 mins by hot plate method; type: functional
Mus musculus [20] = test: Antinociception activity in mouse at 10 mg/kg, sc after 5 mins by tail-flick method; type: functional; conditions: route subcutaneous
Summary of the method: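 Mouse tail-flick: baseline latency 2–4 s, 10 s cutoff, tested 5 min after s.c. injection. %MPE = (test−control)/(10−control)×100. Eight to twelve mice per dose.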

Mus musculus [21] = test: Antagonist activity in sc dosed mouse assessed as inhibition of nicotine-induced antinociception after 5 mins by tail flick method; type: functional
Mus musculus [22] = test: Antagonist activity in mouse assessed as inhibition of nicotine-induced antinociception at 10000 ug/kg, sc after 5 mins by hot plate method; type: functional
Mus musculus [23] = test: Antagonist activity in mouse assessed as inhibition of nicotine-induced antinociception at 2000 ug/kg, sc after 5 mins by hot plate method; type: functional

Sequence of Neuronal acetylcholine receptor; alpha4/beta2 (P09483 whole entry): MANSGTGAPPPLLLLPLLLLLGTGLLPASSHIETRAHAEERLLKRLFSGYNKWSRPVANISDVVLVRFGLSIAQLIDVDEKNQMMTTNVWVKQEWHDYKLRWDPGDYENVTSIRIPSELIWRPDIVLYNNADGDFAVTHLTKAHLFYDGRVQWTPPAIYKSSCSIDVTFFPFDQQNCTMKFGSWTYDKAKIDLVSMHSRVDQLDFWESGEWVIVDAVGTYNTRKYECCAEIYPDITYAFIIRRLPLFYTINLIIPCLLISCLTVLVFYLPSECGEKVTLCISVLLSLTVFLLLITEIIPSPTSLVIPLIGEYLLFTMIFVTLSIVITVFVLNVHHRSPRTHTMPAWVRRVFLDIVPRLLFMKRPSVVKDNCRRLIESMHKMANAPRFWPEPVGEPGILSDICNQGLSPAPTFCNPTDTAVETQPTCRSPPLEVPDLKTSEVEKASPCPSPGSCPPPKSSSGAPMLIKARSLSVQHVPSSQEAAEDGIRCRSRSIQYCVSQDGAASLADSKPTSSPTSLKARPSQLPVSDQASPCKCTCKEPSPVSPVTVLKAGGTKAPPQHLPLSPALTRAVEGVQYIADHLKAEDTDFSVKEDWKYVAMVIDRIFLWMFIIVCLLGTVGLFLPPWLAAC
Sequence of Neuronal acetylcholine receptor; alpha4/beta2 (P12390 whole entry): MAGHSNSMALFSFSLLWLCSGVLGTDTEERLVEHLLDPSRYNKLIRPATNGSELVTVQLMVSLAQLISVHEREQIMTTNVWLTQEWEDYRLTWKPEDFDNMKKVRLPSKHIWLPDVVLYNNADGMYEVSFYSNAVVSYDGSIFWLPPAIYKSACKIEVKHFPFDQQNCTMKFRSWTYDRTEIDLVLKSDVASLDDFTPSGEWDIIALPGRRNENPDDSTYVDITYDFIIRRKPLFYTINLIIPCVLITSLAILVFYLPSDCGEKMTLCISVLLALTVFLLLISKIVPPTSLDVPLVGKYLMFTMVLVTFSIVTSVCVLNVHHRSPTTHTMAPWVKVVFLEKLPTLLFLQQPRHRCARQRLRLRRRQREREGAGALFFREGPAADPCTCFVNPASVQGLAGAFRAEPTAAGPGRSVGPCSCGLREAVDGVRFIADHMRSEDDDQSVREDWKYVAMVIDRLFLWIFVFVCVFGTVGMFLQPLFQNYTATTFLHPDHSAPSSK
Sequence of Neuronal acetylcholine receptor; alpha3/beta4 (P04757 whole entry): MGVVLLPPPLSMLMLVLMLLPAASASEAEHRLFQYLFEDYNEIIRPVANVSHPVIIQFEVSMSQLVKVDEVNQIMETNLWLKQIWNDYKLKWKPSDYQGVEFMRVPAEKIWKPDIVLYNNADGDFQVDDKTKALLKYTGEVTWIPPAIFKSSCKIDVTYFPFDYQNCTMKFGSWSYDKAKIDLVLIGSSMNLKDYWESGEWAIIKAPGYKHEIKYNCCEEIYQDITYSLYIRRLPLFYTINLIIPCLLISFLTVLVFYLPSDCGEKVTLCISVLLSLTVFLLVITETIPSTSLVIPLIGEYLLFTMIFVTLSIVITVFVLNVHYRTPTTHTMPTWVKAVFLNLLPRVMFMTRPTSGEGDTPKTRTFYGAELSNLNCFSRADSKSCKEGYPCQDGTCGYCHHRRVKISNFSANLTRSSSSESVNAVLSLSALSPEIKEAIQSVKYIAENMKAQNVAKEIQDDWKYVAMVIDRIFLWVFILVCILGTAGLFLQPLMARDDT
Sequence of Neuronal acetylcholine receptor; alpha3/beta4 (P12392 whole entry): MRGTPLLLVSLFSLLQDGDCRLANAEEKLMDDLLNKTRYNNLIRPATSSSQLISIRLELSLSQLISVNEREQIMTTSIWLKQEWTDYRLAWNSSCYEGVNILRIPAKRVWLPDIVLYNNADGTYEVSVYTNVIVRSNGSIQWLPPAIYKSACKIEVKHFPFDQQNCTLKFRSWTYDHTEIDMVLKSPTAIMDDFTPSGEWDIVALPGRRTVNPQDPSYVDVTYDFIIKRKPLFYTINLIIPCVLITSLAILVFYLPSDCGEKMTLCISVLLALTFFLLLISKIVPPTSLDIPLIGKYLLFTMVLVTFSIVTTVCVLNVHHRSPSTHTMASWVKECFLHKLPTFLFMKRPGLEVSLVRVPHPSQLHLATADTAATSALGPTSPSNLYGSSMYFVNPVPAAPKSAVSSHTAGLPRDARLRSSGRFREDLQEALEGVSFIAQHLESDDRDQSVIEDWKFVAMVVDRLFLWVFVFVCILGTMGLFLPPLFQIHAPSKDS
T3 sequence (Q05941 whole entry): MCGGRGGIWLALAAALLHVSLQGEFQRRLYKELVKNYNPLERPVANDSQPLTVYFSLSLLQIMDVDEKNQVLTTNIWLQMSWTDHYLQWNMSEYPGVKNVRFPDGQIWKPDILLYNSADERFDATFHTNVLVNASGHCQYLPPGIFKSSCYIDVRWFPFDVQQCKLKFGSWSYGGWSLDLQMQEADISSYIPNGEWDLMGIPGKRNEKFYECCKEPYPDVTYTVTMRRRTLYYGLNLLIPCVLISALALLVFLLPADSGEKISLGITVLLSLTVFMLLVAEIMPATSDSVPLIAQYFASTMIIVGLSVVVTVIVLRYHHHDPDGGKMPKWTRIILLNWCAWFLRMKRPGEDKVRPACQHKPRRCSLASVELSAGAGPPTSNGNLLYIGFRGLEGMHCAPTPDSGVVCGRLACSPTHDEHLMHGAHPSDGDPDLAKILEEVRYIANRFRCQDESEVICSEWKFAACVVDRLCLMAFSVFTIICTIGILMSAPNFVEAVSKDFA
Sequence of Neuronal acetylcholine receptor subunit alpha-7 (Rattus norvegicus) (Q05941 whole entry, the tested form may be a part): as the sequence (Q05941 whole entry) above

Structure (SMILES)	%max [1] [%]	%max [2] [%]	%max [3] [%]	ED50 (Mus musculus [4]) [mg/kg]	ED50 (Mus musculus [5]) [mg/kg]	Activity (Mus musculus [8]) [%]	Activity (Mus musculus [9]) [%]	Activity (Mus musculus [10]) [%]	IC50 [11] [nM]	IC50 [12] [nM]	inhibition [13] [%]	inhibition [14] [%]	inhibition [15] [%]	IC50 [16] [nM]	Ki [17] [nM]	Ki [18] [nM]	AD50 (Mus musculus [19]) [mg/kg]	Activity (Mus musculus [20]) [%]	AD50 (Mus musculus [21]) [mg/kg]	other results
Clc1ccc([C@H]2CC3CCC2N3)cn1 (mixture of isomers)	150	97	131	0.001	0.004	–	–	–	–	–	–	–	–	–	–	–	–	–	–	ED50 (Mus musculus [6]): 0.006 mg/kg; ED50 (Mus musculus [7]): 0.004 mg/kg
Fc1ncc(C2CC3CCC2N3)cc1-c1ccc(C(F)(F)F)cc1 (racemic)	4	0	0	–	–	5	0	6	4000	6000	3	4	8	5000	> 2000	0.44	6	–	–	–
CS(=O)(=O)c1ccc(-c2cc(C3CC4CCC3N4)cnc2F)cc1 (racemic)	3	0	0	–	–	12	1	1	–	2800	33	25	–	11000	–	0.17	2.6	6	0.018	–
NS(=O)(=O)c1ccc(-c2cc(C3CC4CCC3N4)cnc2F)cc1 (racemic)	1.8	0	0	–	–	5	0	19	–	–	18	5	4	–	> 2000	0.94	1	–	0.0009	–
O=S(=O)(c1ccc(-c2cc(C3CC4CCC3N4)cnc2F)cc1)C(F)(F)F (racemic)	1.8	1.9	0	4.2	–	–	0	–	–	–	42	15	7	–	> 2000	0.03	–	3	1.6	inhibition in vivo at 10 mg/kg (Mus musculus [22]): 50%
NC(=O)c1ccc(-c2cc(C3CC4CCC3N4)cnc2F)cc1 (racemic)	17	8	3.5	–	4.2	–	–	60	35000	1500	54	36	6	35000	1870	0.12	–	16	0.009	inhibition in vivo at 2 mg/kg (Mus musculus [23]): 1%
O=[N+]([O-])c1ccc(-c2cc(C3CC4CCC3N4)cnc2F)cc1 (racemic)	6	4	0	0.22	0.21	–	–	–	32000	3200	55	9	6	7900	> 2000	0.009	0.12	5	0.003	–
N#Cc1ccc(-c2cc(C3CC4CCC3N4)cnc2F)cc1 (racemic)	3	6	0	–	–	0	0	18	98000	11000	49	17	8	7000	> 2000	0.19	–	4	–	inhibition in vivo at 10 mg/kg (Mus musculus [22]): 24%
c1cnc2cc3c(cc2n1)[C@@H]1CNC[C@H]3C1 [VARENICLINE]	74	66	13	2.1	2.8	–	–	10	–	–	–	–	38	–	–	–	0.47	11	0.0002	–
